Assay results published in ChEMBL document CHEMBL4689842, “EUbOPEN Chemogenomics Library wave 1” (2021).

Test system: Fibroblast
Experiment: Multiplex assay against human fibroblast
Format: toxicity, cell-based
How it was run: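 Per cents of healthy-nucleus cells form the tubulin, mitochondrial-mass and membrane-permeability phenotype values. Live cells were stained at seeding with Hoechst33342, BioTracker Green Microtubule Cytoskeleton Dye, MitoTracker Red and Annexin V Alexa Fluor 680. After compound addition they were imaged on a CQ1 microscope at 37°C and 5% CO2, and CellPathfinder machine-learning gating split them into Hoechst high-intensity objects or normal cells, normal cells into healthy, pyknosed or fragmented nuclei, and pyknosed cells into mitotic or apoptotic.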

[1] = 12 h, 1 µM, compound concentration 1 uM, replicate 1
[2] = 12 h, 1 µM, compound concentration 1 uM, replicate 2
[3] = 12 h, 10 µM, compound concentration 10 uM, replicate 1
[4] = 12 h, 10 µM, compound concentration 10 uM, replicate 2
[5] = 24 h, 1 µM, compound concentration 1 uM, replicate 1
[6] = 24 h, 1 µM, compound concentration 1 uM, replicate 2
[7] = 24 h, 10 µM, compound concentration 10 uM, replicate 1
[8] = 24 h, 10 µM, compound concentration 10 uM, replicate 2
[9] = 48 h, 1 µM, compound concentration 1 uM, replicate 1
[10] = 48 h, 1 µM, compound concentration 1 uM, replicate 2
[11] = 48 h, 10 µM, compound concentration 10 uM, replicate 1
[12] = 48 h, 10 µM, compound concentration 10 uM, replicate 2

## CN1CCN(c2ccc(OC(F)(F)F)c(Nc3ncc4c(n3)-c3c(c(C(N)=O)nn3CCO)CC4)c2)CC1 [ONVANSERTIB]
[1]
  Population Apoptotic (%): 63%
  Population Fragmented Nuclei (%): 23%
  Population Healthy Nuclei (%): 35%
  Population Hoechst High Intensity Objects (%): 19%
  Population Membrane Permeable-Phenotype (%): 29%
  Population Mitochondria Different-Phenotype (%): 10%
  Population Mitotic Cells (%): 36%
  Population Normal (%): 80%
  Population Pyknosed Nuclei (%): 40%
  Population Tubulin-Different-Phenotype (%): 41%
  Total Cell Count: 168
[2]
  Population Apoptotic (%): 25%
  Population Fragmented Nuclei (%): 11%
  Population Healthy Nuclei (%): 80%
  Population Hoechst High Intensity Objects (%): 14%
  Population Membrane Permeable-Phenotype (%): 0%
  Population Mitochondria Different-Phenotype (%): 14%
  Population Mitotic Cells (%): 75%
  Population Normal (%): 85%
  Population Pyknosed Nuclei (%): 7%
  Population Tubulin-Different-Phenotype (%): 16%
  Total Cell Count: 66
[3]
  Population Apoptotic (%): 68%
  Population Fragmented Nuclei (%): 34%
  Population Healthy Nuclei (%): 36%
  Population Hoechst High Intensity Objects (%): 15%
  Population Membrane Permeable-Phenotype (%): 3%
  Population Mitochondria Different-Phenotype (%): 9%
  Population Mitotic Cells (%): 32%
  Population Normal (%): 84%
  Population Pyknosed Nuclei (%): 29%
  Population Tubulin-Different-Phenotype (%): 64%
[4]
  Population Apoptotic (%): 40%
  Population Fragmented Nuclei (%): 9%
  Population Healthy Nuclei (%): 78%
  Population Hoechst High Intensity Objects (%): 19%
  Population Membrane Permeable-Phenotype (%): 0%
  Population Mitochondria Different-Phenotype (%): 84%
  Population Mitotic Cells (%): 60%
  Population Normal (%): 80%
  Population Pyknosed Nuclei (%): 12%
  Population Tubulin-Different-Phenotype (%): 78%
  Total Cell Count: 61
[5]
  Population Apoptotic (%): 53%
  Population Fragmented Nuclei (%): 25%
  Population Healthy Nuclei (%): 41%
  Population Hoechst High Intensity Objects (%): 24%
  Population Membrane Permeable-Phenotype (%): 25%
  Population Mitochondria Different-Phenotype (%): 7%
  Population Mitotic Cells (%): 46%
  Population Normal (%): 75%
  Population Pyknosed Nuclei (%): 33%
  Population Tubulin-Different-Phenotype (%): 61%
  Total Cell Count: 165
[6]
  Population Apoptotic (%): 57%
  Population Fragmented Nuclei (%): 21%
  Population Healthy Nuclei (%): 65%
  Population Hoechst High Intensity Objects (%): 5%
  Population Membrane Permeable-Phenotype (%): 5%
  Population Mitochondria Different-Phenotype (%): 32%
  Population Mitotic Cells (%): 42%
  Population Normal (%): 94%
  Population Pyknosed Nuclei (%): 13%
  Population Tubulin-Different-Phenotype (%): 11%
  Total Cell Count: 73
[7]
  Population Apoptotic (%): 58%
  Population Fragmented Nuclei (%): 39%
  Population Healthy Nuclei (%): 37%
  Population Hoechst High Intensity Objects (%): 18%
  Population Membrane Permeable-Phenotype (%): 28%
  Population Mitochondria Different-Phenotype (%): 0%
  Population Mitotic Cells (%): 41%
  Population Normal (%): 81%
  Population Pyknosed Nuclei (%): 23%
  Population Tubulin-Different-Phenotype (%): 66%
  Total Cell Count: 127
[8]
  Population Apoptotic (%): 40%
  Population Fragmented Nuclei (%): 11%
  Population Healthy Nuclei (%): 77%
  Population Hoechst High Intensity Objects (%): 16%
  Population Membrane Permeable-Phenotype (%): 5%
  Population Mitochondria Different-Phenotype (%): 82%
  Population Mitotic Cells (%): 60%
  Population Normal (%): 83%
  Population Pyknosed Nuclei (%): 11%
  Population Tubulin-Different-Phenotype (%): 55%
  Total Cell Count: 55
[9]
  Population Apoptotic (%): 53%
  Population Fragmented Nuclei (%): 38%
  Population Healthy Nuclei (%): 37%
  Population Hoechst High Intensity Objects (%): 21%
  Population Membrane Permeable-Phenotype (%): 25%
  Population Mitochondria Different-Phenotype (%): 6%
  Population Mitotic Cells (%): 46%
  Population Normal (%): 78%
  Population Pyknosed Nuclei (%): 24%
  Population Tubulin-Different-Phenotype (%): 65%
  Total Cell Count: 146
[10]
  Population Apoptotic (%): 40%
  Population Fragmented Nuclei (%): 25%
  Population Healthy Nuclei (%): 68%
  Population Hoechst High Intensity Objects (%): 17%
  Population Membrane Permeable-Phenotype (%): 13%
  Population Mitochondria Different-Phenotype (%): 1%
  Population Mitotic Cells (%): 60%
  Population Normal (%): 82%
  Population Pyknosed Nuclei (%): 5%
  Population Tubulin-Different-Phenotype (%): 23%
[11]
  Population Apoptotic (%): 50%
  Population Fragmented Nuclei (%): 46%
  Population Healthy Nuclei (%): 40%
  Population Hoechst High Intensity Objects (%): 23%
  Population Membrane Permeable-Phenotype (%): 19%
  Population Mitochondria Different-Phenotype (%): 9%
  Population Mitotic Cells (%): 50%
  Population Normal (%): 76%
  Population Pyknosed Nuclei (%): 13%
  Population Tubulin-Different-Phenotype (%): 69%
  Total Cell Count: 136
[12]
  Population Fragmented Nuclei (%): 37%
  Population Healthy Nuclei (%): 58%
  Population Hoechst High Intensity Objects (%): 20%
  Population Membrane Permeable-Phenotype (%): 7%
  Population Mitochondria Different-Phenotype (%): 4%
  Population Normal (%): 79%
  Population Pyknosed Nuclei (%): 4%
  Population Tubulin-Different-Phenotype (%): 73%
  Total Cell Count: 241
